In ChEMBL document CHEMBL4014326, “Discovery of an Orally Bioavailable Benzimidazole Diacylglycerol Acyltransferase 1 (DGAT1) Inhibitor That Suppresses Body Weight Gain in Diet-Induced Obese Dogs and Postprandial Triglycerides in Humans” (J Med Chem, 2017):

What was measured:
[1] = Drug metabolism in dog hepatocytes assessed as [3H]-3-(3,5-dimethyl-4-(6-(5-phenyl-1,3,4-oxadiazol-2-yl)-1H-benzo[d]imidazol-2-yl)phenyl)-2,2-dimethylpropanoic acid formation at 12.5 uM after 18 hrs; assay type: ADME, cell-based, Canis lupus familiaris, Hepatocyte
Method in brief: (§1)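 [3H]-labelled compound (12.5 µM) was incubated for 18 h with rat, dog, monkey or human hepatocytes, and metabolites were profiled.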

[2] = Cmax in Sprague-Dawley rat at 3 mg/kg, po by LC/MS/MS analysis; assay type: ADME, organism-based; set-up: dose 3 mg/kg, route oral; details: in vivo
Method in brief: (§2)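 Male Sprague-Dawley rats, 200-300 g, dosed iv (n = 2) or po (n = 3) as solutions in NMP/PG or PEG400/ETPGS vehicles. Blood was taken from a jugular vein catheter at 0.083 (iv only), 0.25, 0.5, 1, 2, 4, 6 and 8 h into EDTA tubes, and plasma was analysed by LC-MS/MS. Values are means ± SD.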

[3] = Permeability across basolateral to apical side in human Caco2 cells; assay type: ADME, cell-based; details: Caco-2, read-out: permeability
Method in brief: (§3)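 Caco-2 monolayer permeability was measured in the A-B and B-A directions, and the efflux ratio was taken as B-A/A-B.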

[4] = Drug metabolism in human hepatocytes assessed as [3H]-(2S,3S,4S,5R,6S)-3,4,5-trihydroxy-6-(3-(4-(6-(5-(4-methoxyphenyl)-1,3,4-oxadiazol-2-yl)-1H-benzo[d]imidazol-2-yl)-3,5-dimethylphenyl)-2,2-dimethylpropanoyloxy)tetrahydro-2H-pyran-2-carboxylic acid formation at 12.5 uM after 18 hrs; assay type: ADME, cell-based, Hepatocyte; method in brief: as §1
Salmonella typhimurium [5] = assay: Genotoxicity in histidine depleted Salmonella typhimurium TA98 assessed as increase in reverting mutations up to 1000 ug in absence of S9 metabolic activation by Ames test; assay type: toxicity; details: salmonella enterica subsp. enterica serovar typhimurium
[6] = Drug metabolism in monkey hepatocytes assessed as [3H]-3-(3,5-dimethyl-4-(6-(5-phenyl-1,3,4-oxadiazol-2-yl)-1H-benzo[d]imidazol-2-yl)phenyl)-2,2-dimethylpropanoic acid formation at 12.5 uM after 18 hrs; assay type: ADME, cell-based, Macaca mulatta, Hepatocyte; details: rhesus monkey; method in brief: as §1
Salmonella typhimurium [7] = assay: Genotoxicity in histidine depleted Salmonella typhimurium TA98 assessed as increase in reverting mutations up to 1000 ug in presence of S9 metabolic activation by Ames test; assay type: toxicity; details: salmonella enterica subsp. enterica serovar typhimurium
[8] = Oral bioavailability in Sprague-Dawley rat at 3 mg/kg by LC/MS/MS analysis; assay type: ADME, organism-based; details: in vivo; method in brief: as §2
Homo sapiens [9] = assay: Toxicity in human assessed as diarrhea at 150 mg, po as single oral dose; assay type: organism-based; details: in vivo
[10] = Drug metabolism in rat hepatocytes assessed as [3H]-3-(3,5-dimethyl-4-(6-(5-phenyl-1,3,4-oxadiazol-2-yl)-1H-benzo[d]imidazol-2-yl)phenyl)-2,2-dimethylpropanoic acid formation at 12.5 uM after 18 hrs; assay type: ADME, cell-based, Hepatocyte; method in brief: as §1
[11] = Tmax in Sprague-Dawley rat 3 mg/kg, po by LC/MS/MS analysis; assay type: ADME, organism-based; details: in vivo; method in brief: as §2
[12] = Efflux ratio of permeability across basolateral to apical side over apical to basolateral side in human Caco2 cells; assay type: ADME, cell-based; details: Caco-2; method in brief: as §3
[13] = molecular target: T1, Diacylglycerol O-acyltransferase 2 (Homo sapiens, UniProt Q96PD7); assay: Inhibition of DGAT2 (unknown origin)
T1 sequence (Q96PD7 whole entry): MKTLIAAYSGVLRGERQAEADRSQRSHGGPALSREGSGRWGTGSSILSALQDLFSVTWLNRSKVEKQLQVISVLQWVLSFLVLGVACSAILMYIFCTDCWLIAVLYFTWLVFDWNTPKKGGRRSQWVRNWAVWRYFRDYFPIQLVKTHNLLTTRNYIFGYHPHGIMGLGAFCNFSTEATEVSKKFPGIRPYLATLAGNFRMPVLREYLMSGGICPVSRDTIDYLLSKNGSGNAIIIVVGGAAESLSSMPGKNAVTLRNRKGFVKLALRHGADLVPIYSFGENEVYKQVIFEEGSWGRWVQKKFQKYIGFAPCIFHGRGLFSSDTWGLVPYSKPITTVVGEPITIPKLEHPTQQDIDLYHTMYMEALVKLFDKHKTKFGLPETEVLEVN

[14] = AUC (0 to 8 hrs) in Sprague-Dawley rat at 1mg/kg, iv by LC/MS/MS analysis; assay type: ADME, organism-based; set-up: time < 8 hr, dose 1 mg/kg, route intravenous; details: in vivo; method in brief: as §2
[15] = Drug metabolism in monkey hepatocytes assessed as [3H]-(2S,3S,4S,5R,6S)-3,4,5-trihydroxy-6-(3-(4-(6-(5-(4-methoxyphenyl)-1,3,4-oxadiazol-2-yl)-1H-benzo[d]imidazol-2-yl)-3,5-dimethylphenyl)-2,2-dimethylpropanoyloxy)tetrahydro-2H-pyran-2-carboxylic acid formation at 12.5 uM after 18 hrs; assay type: ADME, cell-based, Macaca mulatta, Hepatocyte; details: rhesus monkey; method in brief: as §1
[16] = AUC (0 to 8 hrs) in Sprague-Dawley rat at 3 mg/kg, po by LC/MS/MS analysis; assay type: ADME, organism-based; set-up: dose 3 mg/kg, time < 8 hr, route oral; details: in vivo; method in brief: as §2
[17] = Drug metabolism in rat hepatocytes assessed as [3H]-(2S,3S,4S,5R,6S)-3,4,5-trihydroxy-6-(3-(4-(6-(5-(4-methoxyphenyl)-1,3,4-oxadiazol-2-yl)-1H-benzo[d]imidazol-2-yl)-3,5-dimethylphenyl)-2,2-dimethylpropanoyloxy)tetrahydro-2H-pyran-2-carboxylic acid formation at 12.5 uM after 18 hrs; assay type: ADME, cell-based, Hepatocyte; method in brief: as §1
[18] = Drug metabolism in dog hepatocytes assessed as [3H]-(2S,3S,4S,5R,6S)-3,4,5-trihydroxy-6-(3-(4-(6-(5-(4-methoxyphenyl)-1,3,4-oxadiazol-2-yl)-1H-benzo[d]imidazol-2-yl)-3,5-dimethylphenyl)-2,2-dimethylpropanoyloxy)tetrahydro-2H-pyran-2-carboxylic acid formation at 12.5 uM after 18 hrs; assay type: ADME, cell-based, Canis lupus familiaris, Hepatocyte; method in brief: as §1
[19] = Permeability across apical to basolateral side in human Caco2 cells; assay type: ADME, cell-based; details: Caco-2, read-out: permeability; method in brief: as §3
[20] = molecular target: T2, Diacylglycerol O-acyltransferase 1 (Homo sapiens, UniProt O75907); assay: Inhibition of recombinant human His6-tagged DGAT1 expressed in Sf9 insect cell membranes assessed as inhibition of triglyceride formation using diolein/oleyl-CoA as substrate after 30 mins by LC/MS/MS analysis
T2 sequence (O75907 whole entry): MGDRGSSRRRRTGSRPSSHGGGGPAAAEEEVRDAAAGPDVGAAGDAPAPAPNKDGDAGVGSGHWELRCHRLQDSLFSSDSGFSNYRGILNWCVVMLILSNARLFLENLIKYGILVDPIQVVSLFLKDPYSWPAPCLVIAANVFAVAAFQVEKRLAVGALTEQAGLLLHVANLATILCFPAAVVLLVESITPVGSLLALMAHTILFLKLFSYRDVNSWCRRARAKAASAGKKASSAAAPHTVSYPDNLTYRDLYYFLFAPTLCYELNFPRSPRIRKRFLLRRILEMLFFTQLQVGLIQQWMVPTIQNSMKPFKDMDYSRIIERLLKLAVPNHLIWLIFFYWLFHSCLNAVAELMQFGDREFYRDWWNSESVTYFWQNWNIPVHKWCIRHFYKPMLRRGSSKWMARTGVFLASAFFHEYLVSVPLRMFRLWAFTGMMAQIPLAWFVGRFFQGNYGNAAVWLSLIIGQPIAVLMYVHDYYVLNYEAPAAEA

Homo sapiens [21] = assay: Toxicity in human assessed as nausea at 150 mg, po as single oral dose; assay type: organism-based; details: in vivo

COc1ccc(-c2nnc(-c3ccc4nc(-c5c(C)cc(CC(C)(C)C(=O)O)cc5C)[nH]c4c3)o2)cc1
Drug metabolism [1]: Metabolite_Detected | Cmax [2]: 3.55 µM | Papp B→A [3]: 10 ×10⁻⁶ cm/s | Drug metabolism [4]: Metabolite_Detected | Activity (Salmonella typhimurium [5]): Non-Toxic | Drug metabolism [6]: Metabolite_Detected | Activity (Salmonella typhimurium [7]): Non-Toxic | bioavailability [8]: 90% | Activity (Homo sapiens [9]): Toxic | Drug metabolism [10]: Metabolite_Detected | Tmax [11]: 1.2 h | efflux ratio [12]: 2.4 | IC50 [13]: > 10000 nM | AUC(0-t) at 8 h [14]: 3.86 µM·h | Drug metabolism [15]: Metabolite_Detected | AUC(0-t) at 8 h [16]: 10.4 µM·h | Drug metabolism [17]: Metabolite_Detected | Drug metabolism [18]: Metabolite_Detected | Papp A→B [19]: 4.2 ×10⁻⁶ cm/s | IC50 [20]: 17 nM | Activity (Homo sapiens [21]): Toxic
